This is an account of results in ChEMBL document CHEMBL3259647, “Design, synthesis, and biological evaluation of potent dual agonists of nuclear and membrane bile acid receptors” (J Med Chem, 2014).

Experiment [1] concerns the target T1, G-protein coupled bile acid receptor 1 (Homo sapiens, UniProt Q8TDU6).
T1 sequence (Q8TDU6 whole entry): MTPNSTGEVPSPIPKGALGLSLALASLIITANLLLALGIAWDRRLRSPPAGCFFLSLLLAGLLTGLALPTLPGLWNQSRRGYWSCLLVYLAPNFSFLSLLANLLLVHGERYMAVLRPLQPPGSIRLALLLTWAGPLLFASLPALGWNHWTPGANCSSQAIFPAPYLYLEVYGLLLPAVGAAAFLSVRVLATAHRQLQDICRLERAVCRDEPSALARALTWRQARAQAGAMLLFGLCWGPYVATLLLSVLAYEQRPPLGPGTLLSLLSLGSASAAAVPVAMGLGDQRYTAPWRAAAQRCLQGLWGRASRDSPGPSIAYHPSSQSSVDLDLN
As to the kind of experiment: Transactivation of human GP-BAR1 transfected in HEK293T cells assessed as induction of intracellular cAMP production after 18 hrs by cAMP responsive element containing luciferase reporter gene assay. The class given is functional, cell-based, HEK-293T. An outline of the steps:
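Concentration–response in GP-BAR1/CRE-luciferase transfected HEK-293T: 0.1, 1 and 10 μM for 18 h, with TLCA 10 μM positive control. Renilla-normalized luciferase used to calculate EC50.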
(cAMP levels reflect the balance of adenylyl cyclase and phosphodiesterase activity.)

The target in experiment [2] is T2, G-protein coupled bile acid receptor 1 (Mus musculus) (UniProt Q80SS6).
T2 sequence (whole entry): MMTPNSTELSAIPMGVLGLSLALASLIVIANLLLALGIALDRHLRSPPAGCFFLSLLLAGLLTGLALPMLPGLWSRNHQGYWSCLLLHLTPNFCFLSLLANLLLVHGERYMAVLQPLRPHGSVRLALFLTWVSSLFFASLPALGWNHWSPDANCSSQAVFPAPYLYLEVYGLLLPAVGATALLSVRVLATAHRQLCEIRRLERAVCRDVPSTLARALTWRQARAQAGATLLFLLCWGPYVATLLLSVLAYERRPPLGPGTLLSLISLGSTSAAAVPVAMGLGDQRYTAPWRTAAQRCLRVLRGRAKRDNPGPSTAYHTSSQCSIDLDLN
Nature of the experiment: Agonist activity at GP-BAR1 in mouse GLUTag cells assessed as increase in GLP-1 release. Format: cell-based. A digest of the protocol:
(§1)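 GLUTag enteroendocrine cells measuring intracellular cAMP generation and GLP-1 released into supernatant. Values are the mean ± SE of four to five experiments; significance is versus untreated cells.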

Experiment [3] deals with T3, G-protein coupled bile acid receptor 1 (Homo sapiens) (UniProt Q8TDU6).
T3 sequence (whole entry): T1 sequence (Q8TDU6 whole entry)
As to the kind of experiment: Transactivation of human GP-BAR1 transfected in HEK293T cells assessed as induction of intracellular cAMP production at 10 uM after 18 hrs by luciferase reporter gene assay relative to TLCA. The class given is functional, cell-based. The following applies: HEK-293T. A digest of the protocol: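 HEK-293T co-transfected with human GP-BAR1 and a CRE-driven luciferase reporter. Stimulated 24 h post-transfection for 18 h at 10 μM. TLCA 10 μM as receptor-dependent reference; forskolin 10 μM as receptor-independent cAMP control. Luciferase normalized to Renilla; mean ± standard error.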

A further experiment deals with T4, Bile acid receptor (Homo sapiens, UniProt Q96RI1).
T4 sequence (Q96RI1 whole entry): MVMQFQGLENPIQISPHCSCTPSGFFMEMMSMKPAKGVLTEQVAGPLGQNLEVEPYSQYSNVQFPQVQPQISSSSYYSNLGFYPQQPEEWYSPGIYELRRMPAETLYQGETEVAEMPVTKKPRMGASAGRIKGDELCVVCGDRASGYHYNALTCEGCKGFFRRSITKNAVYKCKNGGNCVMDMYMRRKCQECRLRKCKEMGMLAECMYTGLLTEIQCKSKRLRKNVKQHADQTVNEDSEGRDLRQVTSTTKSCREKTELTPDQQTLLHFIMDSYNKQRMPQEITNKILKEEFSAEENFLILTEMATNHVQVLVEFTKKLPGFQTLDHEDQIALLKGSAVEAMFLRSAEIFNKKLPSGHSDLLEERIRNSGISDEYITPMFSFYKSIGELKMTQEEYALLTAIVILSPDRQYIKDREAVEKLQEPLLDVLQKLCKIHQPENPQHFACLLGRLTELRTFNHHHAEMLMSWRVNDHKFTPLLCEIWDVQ
As to the kind of experiment: Transactivation of human FXR transfected in human HepG2 cells by beta-galactosidase reporter gene assay. Format: cell-based. A digest of the protocol: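 FXR/RXR/β-gal/IR1-luciferase transfected HepG2 cells treated with 0.01, 0.1, 1 and 10 μM; CDCA 10 μM positive control. β-gal-normalized luciferase used to calculate EC50.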
In general terms: In a reporter assay the amount or activity of a reporter protein is the signal.

In another experiment the test system is Hepatocyte. Nature of the experiment: Upregulation of BESP mRNA expression in mouse primary hepatocytes isolated from FXR deficient mouse. The class given is functional, cell-based. An outline of the steps:
(§2)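 Hepatocytes from wild-type or FXR−/− mice were analysed by real-time PCR for BSEP mRNA, as a measure of FXR-dependent target gene induction. Data are the mean SE of four experiments.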

Experiment [4] concerns the target T2, G-protein coupled bile acid receptor 1 (Mus musculus). As to the kind of experiment: Agonist activity at GP-BAR1 in mouse GLUTag cells assessed as increase in intracellular cAMP level. Format: functional, cell-based. An outline of the steps:
as §1

In another experiment the test system is HEK-293T. Nature of the experiment: Induction of cAMP production in GP-BAR1-deficient HEK293T cells at 10 uM by cAMP responsive element containing luciferase reporter gene assay. Format: functional, cell-based. The settings on record: Homo sapiens. An outline of the steps:
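Control transfection of HEK-293T with only the pGL4.29 CRE-luciferase and pGL4.70 Renilla vectors, without GP-BAR1. 24 h after transfection, cells exposed 18 h to 10 μM compound. Luciferase normalized to Renilla.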

Experiment [5] addresses T5, Bile acid receptor (Mus musculus) (UniProt Q60641).
T5 sequence (whole entry): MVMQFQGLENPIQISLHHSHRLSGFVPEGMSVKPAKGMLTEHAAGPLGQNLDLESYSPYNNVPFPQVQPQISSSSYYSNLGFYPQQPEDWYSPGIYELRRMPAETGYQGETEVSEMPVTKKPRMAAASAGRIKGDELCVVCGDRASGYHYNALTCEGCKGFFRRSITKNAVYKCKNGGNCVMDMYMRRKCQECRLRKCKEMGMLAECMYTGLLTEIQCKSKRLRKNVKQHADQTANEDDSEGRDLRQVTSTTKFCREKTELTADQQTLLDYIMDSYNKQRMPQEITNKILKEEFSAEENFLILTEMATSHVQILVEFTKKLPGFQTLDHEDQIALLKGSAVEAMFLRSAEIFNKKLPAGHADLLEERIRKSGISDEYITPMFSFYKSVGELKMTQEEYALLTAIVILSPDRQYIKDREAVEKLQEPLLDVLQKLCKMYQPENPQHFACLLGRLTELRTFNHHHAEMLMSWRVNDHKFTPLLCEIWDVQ
Nature of the experiment: Agonist activity at FXR in mouse primary hepatocytes assessed as upregulation of BESP mRNA expression. Format: cell-based. The settings on record: Hepatocyte. A digest of the protocol:
as §2

Experiment [6] deals with T6, Bile acid receptor (Homo sapiens) (UniProt Q96RI1).
T6 sequence (whole entry): T4 sequence (Q96RI1 whole entry)
As to the kind of experiment: Transactivation of human FXR transfected in human HepG2 cells at 10 uM by beta-galactosidase reporter gene assay relative to CDCA. Format: cell-based. The settings on record: in the assay text read “luciferase reporter gene assay” for “beta-galactosidase reporter gene assay”. A digest of the protocol:
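HepG2 cells transfected with human FXR, RXR, β-gal and hsp27 IR1-luciferase reporter. 24 h post-transfection, stimulated 18 h at 10 μM, with CDCA 10 μM as positive control. Luciferase RLU divided by β-galactosidase activity; mean ± standard error.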

A word on the EC50: it is the concentration that produces a half-maximal response.

Calls of active or inactive are those of the source. The rule behind the calls is not given here.

On to `CC[C@H]1[C@@H](O)[C@@H]2[C@H](CC[C@]3(C)[C@@H]([C@H](C)CCCOS(=O)(=O)O)CC[C@@H]23)[C@@]2(C)CC[C@@H](O)C[C@@H]12`, for which the EC50 was determined as 0.2 µM in experiment [1] and 1 µM on Bile acid receptor. The outcome in [2], in experiment [4] and in experiment [5] was Active. The values for the Efficacy in [3] and in experiment [6] were 112% and 852%, respectively. Besides, the outcome in the experiment on Hepatocyte and in the experiment with HEK-293T was inactive.
